Reference: ChEMBL document CHEMBL1671788, “Discovery, synthesis, and structure-activity relationship development of a series of N-(4-acetamido)phenylpicolinamides as positive allosteric modulators of metabotropic glutamate receptor 4 (mGlu(4)) with CNS exposure in rats” (J Med Chem, 2011)
pEC50: −log10 of the molar value.

What was measured:
[1] = target: T1, Metabotropic glutamate receptor 4 (Homo sapiens, UniProt Q14833); assay: Positive allosteric modulation of human mGluR4 expressed in CHO cells coexpressing Gqi5 assessed as calcium mobilization relative to PHCCC; type: functional, cell-based
T1 sequence (Q14833 whole entry): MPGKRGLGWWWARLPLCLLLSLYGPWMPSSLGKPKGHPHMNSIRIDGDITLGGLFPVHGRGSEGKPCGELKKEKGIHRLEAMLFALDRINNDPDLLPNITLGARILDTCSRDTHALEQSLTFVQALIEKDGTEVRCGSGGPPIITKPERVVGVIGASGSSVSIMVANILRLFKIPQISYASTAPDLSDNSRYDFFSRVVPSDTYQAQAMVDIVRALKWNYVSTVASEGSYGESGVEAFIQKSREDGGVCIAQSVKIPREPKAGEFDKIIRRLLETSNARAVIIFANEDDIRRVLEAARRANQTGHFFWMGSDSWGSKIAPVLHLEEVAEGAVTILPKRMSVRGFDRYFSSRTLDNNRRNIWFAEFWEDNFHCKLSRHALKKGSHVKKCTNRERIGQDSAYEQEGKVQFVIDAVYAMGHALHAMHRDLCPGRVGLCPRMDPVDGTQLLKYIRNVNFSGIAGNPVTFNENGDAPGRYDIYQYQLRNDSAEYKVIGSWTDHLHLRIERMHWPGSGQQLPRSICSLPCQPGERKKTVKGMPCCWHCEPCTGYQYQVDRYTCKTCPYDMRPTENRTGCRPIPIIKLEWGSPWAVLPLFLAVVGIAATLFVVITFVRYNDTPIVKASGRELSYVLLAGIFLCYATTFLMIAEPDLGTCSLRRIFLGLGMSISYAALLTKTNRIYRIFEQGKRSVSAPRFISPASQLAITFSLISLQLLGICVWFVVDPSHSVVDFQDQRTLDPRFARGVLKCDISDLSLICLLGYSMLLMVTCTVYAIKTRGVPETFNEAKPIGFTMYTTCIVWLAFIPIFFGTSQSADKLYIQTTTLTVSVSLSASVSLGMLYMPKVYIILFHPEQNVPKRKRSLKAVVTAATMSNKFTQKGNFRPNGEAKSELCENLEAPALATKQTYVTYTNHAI
Procedure, shortened: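 CHO cells stably expressing human mGlu4 with Gqi5 were plated at 30,000 cells/well and grown overnight. Cells were loaded with 1 µM Fluo-4 AM for 45 min at 37 °C in HBSS/HEPES/2.5 mM probenecid buffer. […] Ca2+ fluorescence was read (ex 470, em 540 nm). Curves were fitted with a four-parameter logistic; ≥3 independent runs in triplicate.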

[2] = target: T1, Metabotropic glutamate receptor 4; assay: Positive allosteric modulation of human mGluR4 expressed in CHO cells coexpressing Gqi5 assessed as calcium mobilization; type: functional, cell-based; conditions: for pEC50: read-out: EC50; for EC50: cho
[3] = target: Metabotropic glutamate receptor 4 (Rattus norvegicus) (UniProt P31423); assay: Positive allosteric modulation of rat mGluR4 expressed in CHO cells coexpressing Gqi5 assessed as calcium mobilization relative to PHCCC; type: functional, cell-based
Metabotropic glutamate receptor 4 (Rattus norvegicus), sequence (P31423 whole entry): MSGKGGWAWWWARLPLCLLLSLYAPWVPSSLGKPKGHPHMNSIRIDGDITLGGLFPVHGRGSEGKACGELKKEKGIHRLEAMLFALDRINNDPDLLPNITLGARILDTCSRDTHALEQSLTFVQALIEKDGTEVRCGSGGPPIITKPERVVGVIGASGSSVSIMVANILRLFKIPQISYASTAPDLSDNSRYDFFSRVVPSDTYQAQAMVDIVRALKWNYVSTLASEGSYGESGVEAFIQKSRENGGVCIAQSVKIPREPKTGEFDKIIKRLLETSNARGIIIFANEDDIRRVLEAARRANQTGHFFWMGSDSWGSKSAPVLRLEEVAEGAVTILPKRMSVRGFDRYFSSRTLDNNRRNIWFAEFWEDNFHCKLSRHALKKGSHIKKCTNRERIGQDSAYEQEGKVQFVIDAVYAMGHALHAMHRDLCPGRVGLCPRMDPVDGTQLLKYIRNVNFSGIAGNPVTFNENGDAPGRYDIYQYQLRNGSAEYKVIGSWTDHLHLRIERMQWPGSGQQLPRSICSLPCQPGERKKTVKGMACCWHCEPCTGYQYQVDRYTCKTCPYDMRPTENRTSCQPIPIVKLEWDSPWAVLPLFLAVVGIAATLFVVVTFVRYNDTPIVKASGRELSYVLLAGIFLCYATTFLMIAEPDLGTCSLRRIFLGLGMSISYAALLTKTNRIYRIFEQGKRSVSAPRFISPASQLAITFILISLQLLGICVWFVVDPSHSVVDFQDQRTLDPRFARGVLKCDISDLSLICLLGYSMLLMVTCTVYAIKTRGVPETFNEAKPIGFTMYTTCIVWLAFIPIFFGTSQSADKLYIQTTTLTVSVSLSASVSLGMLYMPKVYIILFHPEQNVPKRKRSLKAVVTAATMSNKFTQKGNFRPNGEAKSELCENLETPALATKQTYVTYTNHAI

[4] = target: Metabotropic glutamate receptor 4 (Rattus norvegicus, UniProt P31423); assay: Positive allosteric modulation of rat mGluR4 expressed in CHO cells coexpressing Gqi5 assessed as calcium mobilization; type: functional, cell-based; conditions: for pEC50: read-out: EC50; for EC50: cho
Metabotropic glutamate receptor 4 (Rattus norvegicus, UniProt P31423), sequence (P31423 whole entry): as above

[5] = target: Metabotropic glutamate receptor 4 (Rattus norvegicus) (UniProt P31423); assay: Positive allosteric modulation of rat mGluR4 expressed in CHO cells coexpressing Gqi5 assessed as potentiation of glutamate-induced calcium mobilization; type: functional, cell-based
[6] = Plasma protein binding in Sprague-Dawley rat; type: ADME, cell-free; conditions: read-out: PPB
Procedure, shortened: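 Equilibrium dialysis of compound spiked into rat plasma against 25 mM phosphate buffer, pH 7.4. Dialysis ran 4 h at 37 °C with shaking. Both chambers were matrix-matched, extracted with cold acetonitrile and quantified by LC/MS/MS. Triplicate within one plate.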

[7] = target: T2, Cytochrome P450 1A2 (Homo sapiens, UniProt P05177); assay: Inhibition of human CYP1A2
T2 sequence (P05177 whole entry): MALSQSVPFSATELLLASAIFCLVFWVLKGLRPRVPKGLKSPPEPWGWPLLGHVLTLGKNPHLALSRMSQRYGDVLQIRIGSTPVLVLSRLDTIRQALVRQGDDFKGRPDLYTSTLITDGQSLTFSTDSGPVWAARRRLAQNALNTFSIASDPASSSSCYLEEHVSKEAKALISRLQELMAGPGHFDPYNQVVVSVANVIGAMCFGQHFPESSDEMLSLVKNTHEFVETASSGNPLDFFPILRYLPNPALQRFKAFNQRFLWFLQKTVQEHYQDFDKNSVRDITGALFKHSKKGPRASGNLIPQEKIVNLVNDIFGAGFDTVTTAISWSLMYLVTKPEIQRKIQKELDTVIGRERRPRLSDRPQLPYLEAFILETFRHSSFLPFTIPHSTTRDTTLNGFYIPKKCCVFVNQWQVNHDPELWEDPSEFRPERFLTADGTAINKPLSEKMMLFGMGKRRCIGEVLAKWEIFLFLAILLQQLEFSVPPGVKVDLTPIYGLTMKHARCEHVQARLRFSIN
Procedure, shortened: (§1)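 Human liver microsomes (final 0.1 mg/mL) in 0.1 M potassium phosphate, pH 7.4, with a probe cocktail: phenacetin 10 µM (1A2), diclofenac 5 µM (2C9), dextromethorphan 5 µM (2D6) and midazolam 2 µM (3A4). Compound at 100 nM–30 µM final, in duplicate, preincubated 15 min at 37 °C. NADPH (1 mM) reaction ran 8 min, was quenched with cold acetonitrile, and read by LC/MS/MS (MRM). IC50 determined.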

[8] = Cmax in Sprague-Dawley rat brain at 10 mg/kg, sc; type: ADME, organism-based; set-up: dose 10 mg/kg, route subcutaneous
Procedure, shortened: (§2)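 Rats dosed subcutaneously at 10 mg/kg as a 10% tween 80 microsuspension. […] In vivo samples were quantified by LC/MS/MS (ESI, positive-mode MRM) after gradient elution on a C18 column.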

[9] = target: Cytochrome P450 3A4 (Homo sapiens, UniProt P08684); assay: Inhibition of human CYP3A4; procedure, shortened: as §1
Cytochrome P450 3A4, sequence (P08684 whole entry): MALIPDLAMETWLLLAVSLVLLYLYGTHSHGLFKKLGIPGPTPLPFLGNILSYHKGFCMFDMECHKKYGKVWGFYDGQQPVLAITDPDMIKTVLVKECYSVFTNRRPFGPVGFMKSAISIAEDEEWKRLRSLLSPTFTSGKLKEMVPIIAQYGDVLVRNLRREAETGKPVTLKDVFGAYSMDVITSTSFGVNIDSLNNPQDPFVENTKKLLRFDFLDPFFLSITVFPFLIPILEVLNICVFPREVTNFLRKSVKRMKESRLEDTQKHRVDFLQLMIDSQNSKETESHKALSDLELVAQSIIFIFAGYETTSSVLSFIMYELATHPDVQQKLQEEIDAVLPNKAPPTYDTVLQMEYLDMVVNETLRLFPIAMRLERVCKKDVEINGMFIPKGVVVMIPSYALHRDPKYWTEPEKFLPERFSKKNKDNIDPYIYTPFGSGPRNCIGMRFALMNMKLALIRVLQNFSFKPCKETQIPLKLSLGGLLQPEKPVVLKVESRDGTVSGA

[10] = AUC in Sprague-Dawley rat plasma at 10 mg/kg, sc; type: ADME, organism-based; set-up: dose 10 mg/kg, route subcutaneous
[11] = target: Cytochrome P450 2D6 (Homo sapiens, UniProt P10635); assay: Inhibition of human CYP2D6; procedure, shortened: as §1
Cytochrome P450 2D6, sequence (P10635 whole entry): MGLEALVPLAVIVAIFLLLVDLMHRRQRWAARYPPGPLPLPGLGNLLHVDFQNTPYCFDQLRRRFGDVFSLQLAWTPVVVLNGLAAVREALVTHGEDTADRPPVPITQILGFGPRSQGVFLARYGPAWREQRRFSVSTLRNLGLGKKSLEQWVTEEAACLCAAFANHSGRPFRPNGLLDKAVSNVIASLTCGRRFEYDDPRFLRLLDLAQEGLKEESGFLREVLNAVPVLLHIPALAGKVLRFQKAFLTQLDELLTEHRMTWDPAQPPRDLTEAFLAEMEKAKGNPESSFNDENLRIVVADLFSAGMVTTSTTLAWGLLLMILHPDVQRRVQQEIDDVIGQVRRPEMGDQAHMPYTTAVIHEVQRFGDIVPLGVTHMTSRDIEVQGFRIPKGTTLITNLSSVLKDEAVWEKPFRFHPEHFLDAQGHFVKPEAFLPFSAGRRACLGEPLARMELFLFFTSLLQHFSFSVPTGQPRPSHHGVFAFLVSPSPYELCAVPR

[12] = target: Cytochrome P450 2C9 (Homo sapiens, UniProt P11712); assay: Inhibition of human CYP2C9; procedure, shortened: as §1
Cytochrome P450 2C9, sequence (P11712 whole entry): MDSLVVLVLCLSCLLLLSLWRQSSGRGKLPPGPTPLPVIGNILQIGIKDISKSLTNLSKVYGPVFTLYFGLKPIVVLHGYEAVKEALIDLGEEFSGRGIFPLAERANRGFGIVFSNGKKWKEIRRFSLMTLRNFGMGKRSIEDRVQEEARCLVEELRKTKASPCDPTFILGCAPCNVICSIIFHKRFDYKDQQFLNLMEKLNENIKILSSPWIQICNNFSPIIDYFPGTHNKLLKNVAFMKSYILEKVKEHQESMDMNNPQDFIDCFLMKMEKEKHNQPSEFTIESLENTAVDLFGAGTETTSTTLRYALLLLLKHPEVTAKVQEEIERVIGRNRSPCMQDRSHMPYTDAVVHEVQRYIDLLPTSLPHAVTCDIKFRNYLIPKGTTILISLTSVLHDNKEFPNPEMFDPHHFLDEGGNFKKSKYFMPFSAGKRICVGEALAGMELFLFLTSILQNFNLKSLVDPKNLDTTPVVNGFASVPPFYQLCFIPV

[13] = tested on: Plasma; assay: AUC in Sprague-Dawley rat brain at 10 mg/kg, sc; type: ADME, organism-based; set-up: dose 10 mg/kg, route subcutaneous; conditions: in vivo
[14] = tested on: Plasma; assay: Cmax in Sprague-Dawley rat plasma at 10 mg/kg, sc; type: ADME, organism-based; set-up: dose 10 mg/kg, route subcutaneous; conditions: in vivo; procedure, shortened: as §2
[15] = in vivo; conditions: Sprague-Dawley, rat, sc, 10 mg/kg

SMILES	Activity [1] [%]	pEC50 [2]	Activity [3] [%]	pEC50 [4]	also measured
O=C(Nc1ccc2c(ccn2C(=O)c2ccc(F)cc2Cl)c1)c1ccccn1	71.7	5.85	104	5.78	–
COc1cc(NC(=O)c2cnccn2)ccc1NC(=O)c1ccccc1Cl	74.3	5.75	112	5.95	–
O=C(Nc1ccc(NC(=O)C2CCCCC2)c(Cl)c1)c1ccccn1	59.2	6.37	106	6.23	–
O=C(Nc1ccc(NC(=O)c2cccs2)c(Cl)c1)c1ccccn1	57.8	5.98	93.8	5.95	–
O=C(Nc1ccc(NC(=O)c2ccc(F)cc2Cl)c(Cl)c1)c1ccccn1	61.1	6.94	119	6.77	fold change (FC) [5]: 6.7
O=C(Nc1ccc(NC(=O)c2ccccn2)cc1Cl)c1ccccc1	37.9	6.44	74.2	6.29	–
O=C(Nc1ccc(NC(=O)c2ccccc2Cl)c(F)c1)c1ccccn1	59.7	–	91.4	–	fold change (FC) [5]: 4.6
COc1cc(NC(=O)C2CCCCC2)ccc1NC(=O)c1ccccc1Cl	26.9	5.95	43.2	5.82	–
O=C(Nc1ccc(NC(=O)c2cncs2)c(Cl)c1)c1ccccn1	86.7	5.66	125	5.76	–
O=C(Nc1ccc(NC(=O)c2ccccc2Cl)c(C(F)(F)F)c1)c1ccccn1	69.5	5.68	102	5.63	–
O=C(Nc1ccc2c(ccn2C(=O)c2ccccn2)c1)c1ccccc1Cl	21.1	–	17.6	–	EC50 [2]: Not Active; EC50 [4]: Not Active
O=C(Nc1ccc(NC(=O)c2ccccc2F)c(Cl)c1)c1ccccn1	34.5	5.62	71.6	5.36	–
O=C(Nc1ccc(NC(=O)c2ccccc2Cl)cc1)c1ccccn1	33.6	5.79	49.6	5.65	–
COc1cc(NC(=O)c2ccco2)ccc1NC(=O)c1ccccc1Cl	62.7	6.01	122	6.00	–
CC(C)C(=O)Nc1ccc(NC(=O)c2ccccn2)cc1Cl	60	5.37	109	5.32	–
COc1cc(NC(=O)c2cscn2)ccc1NC(=O)c1ccccc1Cl	86.8	6.07	132	6.12	–

SMILES	Activity [1] [%]	pEC50 [2]	Activity [3] [%]	pEC50 [4]	also measured
COc1cc(NC(=O)c2ccc(-c3ccccc3)o2)ccc1NC(=O)c1ccccc1Cl	16.3	–	16.3	–	EC50 [2]: Not Active; EC50 [4]: Not Active
COc1ccccc1C(=O)Nc1ccc(NC(=O)c2ccccn2)cc1Cl	16.4	–	19	–	EC50 [2]: Not Active; EC50 [4]: Not Active
COc1cc(NC(=O)c2cccs2)ccc1NC(=O)c1ccccc1Cl	63.4	–	96.7	–	–
O=C(Nc1ccc(NC(=O)c2nccs2)c(Cl)c1)c1ccccn1	61.5	6.39	106	6.27	fold change (FC) [5]: 6
COc1cc(NC(=O)c2ccc(Br)o2)ccc1NC(=O)c1ccccc1Cl	87	5.84	125	6.00	–
COc1cc(NC(=O)C2CCCO2)ccc1NC(=O)c1ccccc1Cl (stereo not drawn)	21.3	–	27.1	< 5.00	EC50 [2]: Not Active
O=C(Nc1ccccc1)[C@]12C[C@H]1/C(=N\O)c1ccccc1O2	–	–	–	5.55	–
O=C(Nc1ccc(NC(=O)c2ccc(-c3ccccc3)o2)c(Cl)c1)c1ccccn1	24.9	–	45.6	5.47	EC50 [2]: Not Active
COc1cc(NC(=O)c2ccncn2)ccc1NC(=O)c1ccccc1Cl	77.9	5.88	133	6.05	–
COc1ccccc1C(=O)n1ccc2cc(NC(=O)c3ccccn3)ccc21	91.3	5.85	107	5.87	fold change (FC) [5]: 5.9; fraction unbound [6]: < 0.005
COc1cc(NC(=O)c2ccccn2)ccc1NC(=O)c1ccccc1Cl	79.4	–	147	–	INH [7]: > 30 µM; Cmax [8]: 69.1 ng/g; INH [9]: > 30 µM; AUC(0-t) [10]: 938 ng·h/mL; INH [11]: 12.8 µM; INH [12]: 14.3 µM; AUC [13]: 312 ng·h/g; fold change (FC) [5]: 72; Cmax [14]: 265 ng/mL; Tmax [15]: 1 h; fraction unbound [6]: < 0.005
O=C(Nc1ccc(NC(=O)c2ccc(F)cc2F)c(Cl)c1)c1ccccn1	24.6	–	43.5	5.68	EC50 [2]: Not Active
COc1cc(NC(=O)c2nccs2)ccc1NC(=O)c1ccccc1Cl	77.6	6.20	134	6.42	fold change (FC) [5]: 32.2; fraction unbound [6]: < 0.005
O=C(Nc1ccc(NC(=O)c2ccccn2)cc1Cl)c1cc(Cl)cc(Cl)c1	37.4	5.67	61	5.63	–
Cn1c(C(=O)Nc2ccc(NC(=O)c3ccccn3)cc2Cl)cc2ccccc21	49.9	5.33	87.1	5.53	–
